Sampled rows, rich in hits. Any-hit rate of the full collection: about 4.2%.
UPR CHOP act: apoptotic UPR (CHOP) activation; CHO-CHOP luciferase reporter, luminescence; percent of tunicamycin response over DMSO baseline; activation, % at 10 µM; hit rate 0.34% among 330,000; AID 449763;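 active = at 10 µM dose, activation of 40% or more, normalized to positive control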;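 also: 100% = tunicamycin at 10 µg/mL and 0% = DMSO alone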
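Test system: CHO-CHOP cells, stable luciferase reporter of PERK-eIF2a-CHOP signalling | Quantity: 500 CHO-CHOP cells per well | Buffer or medium: F12 plus 10% serum | Compound dosing: 10 µM single point, 0.5% DMSO | Schedule: 6 h compound treatment, 37 °C | Signal: Luciferase luminescence | Control set: Tunicamycin high control, DMSO low control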
XBP1 UPR activ: activators of adaptive arm of unfolded protein response (XBP1); CHO-XBP1 luciferase reporter, IRE1-XBP1 UPR activation, luminescence; percent of tunicamycin response, DMSO as zero; activation, % at 20 µM; hit rate 0.33% among 330,000;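 active = versus positive control, 20 µM dose yields 30% or more activation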;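 also: 100% = tunicamycin at 10 µg/mL and 0% = DMSO only wells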
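Signal: luciferase luminescence; Assay system: CHO-XBP1 luciferase reporter cells; Amount: one thousand reporter cells per well; Dosing: 20 µM single concentration, DMSO 1%; Benchmarks: high control tunicamycin 10 µg/mL final, low control DMSO vehicle only; Schedule: 6 h compound exposure at 37 °C, 5% CO2; Evaluation: percent activation relative to tunicamycin reference.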
Hep lipid drop: hepatic lipid droplet formation modulation. AML12 mouse hepatocytes, oleate lipid droplets, BODIPY imaging. AID 1656. hit rate 0.4% among 240,000. inhibition, % at 6.5 µM;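 active = lipid droplet intensity inhibited by at least 50%, with more than 500 cells counted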
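Assay system: AML12 hepatocytes (mouse) / Also added: 100 µM oleic acid challenge / Times: overnight treatment with compound plus oleate / Detection: high-content imaging of BODIPY-stained droplets and DAPI nuclei / Evaluation: % inhibition of lipid droplet signal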
ANO1 activ: mouse TMEM16A channel activation, primary screen; Q8BHY3; HEK293 TMEM16A/YFP-H148Q/I152L, iodide quench fluorescence; stronger effect = lower value; B-score at 10 µM; hit rate 0.3% among 340,000;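 active = fluorescence-ratio B-score plate-corrected deviation score at least 3 library SD below zero, with starting fluorescence score within 5 deviations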;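 also: channel opened by trigger with iodide after compound preincubation; score built on the fluorescence ratio of max minus min over baseline; more negative score means more quench and so TMEM16A activation or potentiation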
ANO1 block: mouse TMEM16A channel inhibition, primary screen | Q8BHY3 | HEK293 TMEM16A/YFP iodide influx fluorescence, ionomycin | normalized B-score (activity score, 25-100; higher = stronger inhibition) at 10 µM | hit rate 1.2% among 310,000 | AID 588511;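 active = ratio plate-corrected score three or more library SD toward inhibition, starting fluorescence score within five deviations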;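 also: score derived from kinetic fluorescence span divided by baseline fluorescence per well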
CHOP inhibitor: blocks CHOP induction under ER stress; CHO-K1 CHOP-promoter luciferase, tunicamycin-induced, 15-18 h; inhibition, % at 10 µM; hit rate 3.8% among 220,000;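 active = compounds that reduced the stress-induced luciferase reporter signal by more than about 70% of percent inhibition, limit read from the data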;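 also: 0% = tunicamycin plus vehicle and 100% = wells without tunicamycin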
TMEM16A reconf: TMEM16A (mouse) chloride channel inhibition, re-confirmation; shares compounds with ANO1 block; HEK293 TMEM16A/YFP-H148Q, iodide quench fluorescence; ionomycin added to raise cell calcium; inhibition, % at 10 µM; hit rate 39% among 2,300; AID 652189;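 active = mean duplicate percent inhibition, scaled so buffer wells are 0 and the reference blocker 100, over three buffer SD above buffer mean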
HEK293 Ca mobil: alters calcium mobilization in TMEM16A HEK293 cells, counter-screen; shares compounds with ANO1 block; TMEM16A/YFP HEK293, Fluo4 calcium mobilization; calcium response (% of ionomycin), % at 10 µM; hit rate 2% among 2,300; AID 652231;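 active = duplicate-averaged calcium signal over 20% of the ionomycin maximum, relative to buffer baseline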;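 also: each well's signal is peak minus trough fluorescence divided by its pre-addition baseline; 0% = buffer wells and 100% = ionomycin wells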
Parental YFP cnt: acts in parental YFP-HEK293 cells lacking TMEM16A, counter-screen; YFP ratio F(max-min)/F0 at 10 µM; shares compounds with ANO1 block; AID 652233; 2,300 tested, under 10 active; iodide YFP quench, ionomycin;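 active = yellow fluorescent protein signal ratio exceeding the buffer control mean by over 5 SD of those controls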;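 also: ratio is mean of duplicate wells from kinetic YFP trace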
ClC-1 rat inh: blocks the rat ClC-1 voltage-dependent chloride channel; shares compounds with ANO1 block; CHO ClC-1-YFP, iodide influx fluorescence quench; iodide control reads 0, buffer control 100; ratio percent, % at 10 µM; 2,300 tested, under 10 active; AID 652236;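 active = duplicate-mean ratio percent above the mean of iodide-only control wells, which defines zero, plus 5 of their SD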;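 also: higher percent means stronger block of ClC-1 iodide influx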
Target sequence (P35524 whole entry, looked up): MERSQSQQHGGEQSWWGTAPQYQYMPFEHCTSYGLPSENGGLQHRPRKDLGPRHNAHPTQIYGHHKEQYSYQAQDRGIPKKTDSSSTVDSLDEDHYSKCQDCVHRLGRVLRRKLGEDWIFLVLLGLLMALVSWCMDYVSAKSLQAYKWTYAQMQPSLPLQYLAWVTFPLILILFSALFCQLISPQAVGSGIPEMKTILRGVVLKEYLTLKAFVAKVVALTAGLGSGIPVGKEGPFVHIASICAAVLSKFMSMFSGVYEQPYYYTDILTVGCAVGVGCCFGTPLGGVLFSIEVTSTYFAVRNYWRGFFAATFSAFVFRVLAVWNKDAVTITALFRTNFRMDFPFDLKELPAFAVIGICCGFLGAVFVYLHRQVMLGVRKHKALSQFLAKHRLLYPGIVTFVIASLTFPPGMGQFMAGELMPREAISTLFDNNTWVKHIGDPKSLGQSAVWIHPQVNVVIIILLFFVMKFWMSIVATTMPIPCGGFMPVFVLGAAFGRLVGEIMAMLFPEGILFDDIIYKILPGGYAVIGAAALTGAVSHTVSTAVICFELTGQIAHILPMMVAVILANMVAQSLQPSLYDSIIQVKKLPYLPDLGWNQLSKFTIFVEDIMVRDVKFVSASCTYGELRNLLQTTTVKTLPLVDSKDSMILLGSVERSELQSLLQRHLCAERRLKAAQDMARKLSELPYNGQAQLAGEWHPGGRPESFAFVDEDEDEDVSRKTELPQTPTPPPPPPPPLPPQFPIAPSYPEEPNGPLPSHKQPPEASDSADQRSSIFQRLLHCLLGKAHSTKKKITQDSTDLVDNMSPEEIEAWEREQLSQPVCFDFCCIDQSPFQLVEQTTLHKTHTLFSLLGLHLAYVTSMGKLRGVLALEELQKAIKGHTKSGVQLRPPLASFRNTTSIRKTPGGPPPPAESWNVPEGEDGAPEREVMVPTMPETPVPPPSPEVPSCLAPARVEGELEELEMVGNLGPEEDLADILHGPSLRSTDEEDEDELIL
* hit, by the source's call; i = inactive; · = no result shown.

SMILES | UPR CHOP act | XBP1 UPR activ | Hep lipid drop | ANO1 activ | ANO1 block | CHOP inhibitor | TMEM16A reconf | HEK293 Ca mobil | Parental YFP cnt | ClC-1 rat inh
CC(OC(=O)c1ccc(-n2cnnn2)cc1)C(=O)Nc1ccc(F)c(F)c1F (stereo not given) | -0.3 | -4.3 | · | i | · | · | · | · | · | ·
Cc1ccc2nc(C)cc(C(=O)OCC(=O)Nc3c(C)n(C)n(-c4ccccc4)c3=O)c2c1 | -1.0 | -2.7 | -1.7 | i | i | 5.4 | · | · | · | ·
CN1CCN(C(=O)c2ccc(CSc3ccc(Cl)cc3)cc2)CC1 | 0.2 | -0.9 | -20.5 | i | i | 41.0 | · | · | · | ·
CN(c1ccccc1)S(=O)(=O)c1ccc(C(=O)Nc2nnc(-c3ccc(F)cc3)o2)cc1 | 2.5 | 3.8 | 4.9 | · | 100* | 44.2 | 17.5%* | i | -1.02 | -7.5
CC(C)CC1CC(=O)OC1(C)C(=O)CSc1nc2ccccc2s1 (stereo not given) | 3.6 | -1.1 | · | i | 100* | 17.2 | i | i | -1.19 | -6.0
CC(C)(C)C1CCc2c(sc(NC(=O)C3CC=CCC3C(=O)O)c2C#N)C1 (stereo not given) | -0.2 | 0.9 | 2.0 | i | 100* | 55.2 | 21.0%* | i | -1.11 | -19.5
CCC(C)(C)C1CCc2[nH]nc(C(=O)NCc3ccc(Cl)cc3)c2C1 (stereo not given) | 1.1 | 5.7 | · | i | i | · | · | · | · | ·
CS(=O)(=O)Nc1ccc(C2=NN(C(=O)c3ccco3)C(c3ccccc3F)C2)cc1 (stereo not given) | 2.0 | -1.2 | 10.2 | i | i | 8.7 | · | · | · | ·
CCOC(=O)N1CCC(=C2c3ccc(Cl)cc3CCc3cccnc32)CC1 | 0.9 | -4.7 | -62.4 | i | 25* | 9.1 | i | i | -1.12 | -15.5
CCC(Sc1nnnn1-c1ccccc1)C(=O)NC(C)c1ccccc1 (stereo not given) | -0.7 | -2.1 | 27.2 | i | i | 16.6 | · | · | · | ·
O=C(c1ccc([N+](=O)[O-])cc1)N1CCN(c2cccc3[nH]ccc23)CC1 | -1.5 | -2.9 | 1.3 | i | i | -13.3 | · | · | · | ·
CC1=CC(C)(C)N(S(=O)(=O)c2ccc(F)cc2)c2ccc(C)cc21 | -1.2 | 29.0 | -31.6 | i | i | · | · | · | · | ·
CCCCC(=O)OCc1c(-c2ccccc2)ncc2ccccc12 | 0.6 | -3.7 | · | i | · | · | · | · | · | ·
O=C(N/N=C/c1sc(N2CCOCC2)nc1-c1ccccc1)c1cccc(S(=O)(=O)N2CCOCC2)c1 | 1.4 | -1.8 | -1.2 | i | i | -71.7 | i | i | -0.889 | 1.0
Cc1ccc(NC(=O)/C(C#N)=C/c2ccc(C)s2)c(C)c1 | 6.1 | 1.4 | -0.4 | i | i | 61.0 | i | i | -1.08 | 9.5
CCN1CCN(c2nc3ccccc3nc2C(C#N)C(=O)OC2CCCCC2)CC1 (stereo not given) | · | · | · | i | · | -25.9 | · | · | · | ·
CC(C)Cc1nc(N2CCN(C(=O)c3ccco3)CC2)c(C#N)c2c1CCC2 | 0.1 | -0.6 | -6.8 | i | 25* | 0.9 | i | i | -1.28 | -16.0
CCN(Cc1ccc2c(c1)OCCO2)C(=O)CSc1nc(C)nc2sc(C)c(C)c12 | -0.7 | -2.7 | · | i | · | · | · | · | · | ·
Cc1nnc(NC(=O)c2cccc(S(=O)(=O)N3CCCC3)c2)s1 | 1.8 | -4.8 | -3.7 | i | i | · | · | · | · | ·
CCCCCCNc1cc2n(c(=O)n1)CCc1cc(OC)c(OC)cc1-2 | -1.4 | 4.6 | · | i | i | 9.8 | i | i | -1.03 | -12.5
CC(C)c1nnc(SCC(=O)N2CCc3ccccc32)n1C | -0.1 | -1.1 | 2.4 | i | 100* | 27.5 | i | i | -1.01 | -3.0
Cc1noc(C)c1CSc1nc2ccccc2nc1NS(=O)(=O)c1ccc(Cl)cc1 | 1.8 | -0.8 | · | i | 100* | · | 29.0%* | i | -0.724 | -8.0
O=C(Oc1ccc(Cl)c2ccccc12)N1CCCCC1 | 1.7 | 5.3 | -7.4 | i | 25* | -27.3 | i | i | -0.88 | -12.5
Cc1csc(NC(=O)CSc2nc(=O)[nH]c3c2CCCC3)n1 | 1.1 | -0.6 | 3.2 | i | i | · | · | · | · | ·
CCC(=O)c1ccc(OC)c(OC)c1OCc1ccccc1 | · | · | · | i | · | · | · | · | · | ·
SMILES | UPR CHOP act | XBP1 UPR activ | Hep lipid drop | ANO1 activ | ANO1 block | CHOP inhibitor | TMEM16A reconf | HEK293 Ca mobil | Parental YFP cnt | ClC-1 rat inh
O=C(O)CCCN1C(=O)/C(=C\c2ccccc2OCc2ccccc2)SC1=S | -0.4 | -1.3 | -4.9 | i | 25* | · | i | i | -1.21 | -34.5
Cc1nnc(-c2cnn(C)c2N)n1CCCN1CCOCC1 | -0.8 | -2.3 | · | i | i | -7.0 | · | · | · | ·
CC(C)(C)c1ccc(NC(=O)COc2ccc(-n3ccnc3)cc2)cc1 | 1.7 | -7.8 | -4.9 | i | 100* | 74.2* | 44.0%* | i | -0.986 | -10.5
O=C(NCc1nc(-c2ccc(C(F)(F)F)cc2)no1)Nc1ccc(F)cc1F | 3.5 | 1.5 | -2.6 | i | i | 69.1 | · | · | · | ·
O=C(CSc1n[nH]c(-c2ccccc2O)n1)NC1CCCCC1 | 0.0 | -0.5 | · | i | 100* | · | i | i | -1.27 | 11.5
CN(c1ccccc1)C(c1ccc(F)cc1)c1nnnn1C1CCCC1 (stereo not given) | -0.9 | -0.3 | -19.0 | i | i | 10.2 | i | i | -0.921 | -13.0
O=C(Nc1cccnc1)Nc1ccccc1Cl | 2.5 | 4.3 | 2.4 | i | 100* | 17.9 | i | i | -0.913 | -5.5
Cc1cc(C(=O)OCC(=O)Nc2ccc(F)cc2F)c(C)o1 | -0.9 | -0.3 | · | i | 100* | -1.4 | i | i | -0.871 | -15.5
COc1cn(-c2ccccc2)nc1C(=O)OCC(=O)Nc1ccc(C)c(C)c1 | 0.7 | -2.8 | · | i | · | · | · | · | · | ·
c1ccc(N2CCN(c3nc4ccccc4n4cnnc34)CC2)cc1 | 1.0 | 7.0 | · | i | i | 55.2 | · | · | · | ·
CNC(=O)[C@H]1O[C@@H](n2cnc3c(N)ncnc32)C(O)[C@H]1O (stereo not given in full) | · | · | · | · | · | -8.5 | · | · | · | ·
COc1ccccc1-c1cc(C(F)(F)F)nc(N2CCCC2)n1 | -0.7 | 1.0 | · | i | i | 28.2 | · | · | · | ·
O=C(COc1ccc2ccccc2c1)Nc1ccncc1 | -0.8 | 0.9 | 3.0 | i | 25* | -3.6 | i | i | -0.955 | -21.5
C=CCOc1ccc(/C=C2\SC(=S)N(NS(=O)(=O)c3ccccc3)C2=O)cc1 | -0.2 | -2.1 | -1.3 | i | 100* | · | 88.5%* | i | -1.09 | -48.5
